Reference: ChEMBL document CHEMBL5107994, “Biphenyl scaffold for the design of NMDA-receptor negative modulators: molecular modeling, synthesis, and biological activity” (RSC Med Chem, 2022)
Activity calls are given as the source filed them. The calls are words filed in the database; no cut-off is given here.

These compounds were tested against T1, Glutamate NMDA receptor (Rattus norvegicus) (UniProt P35439+Q00959+Q00960+Q00961+Q62645+Q8VHN2+Q9R1M7) (assay: Negative allosteric modulator activity at NMDA receptor in Wistar rat hippocampal CA1 neuronal membrane assessed as inhibition of NMDA and glycine induced current response at 30 uM by whole-cell patch clamp technique). Conditions: Hippocampal CA1 neurone.
Type: cell membranes
Outline: (§1)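 Male Wistar rats, 13–18 d old. CA1 pyramidal neurons isolated from hippocampal slices by vibrodissociation. Whole-cell patch clamp at room temperature, holding potential –80 mV, with 70–80% series-resistance compensation. Currents evoked by 100 μM NMDA plus 10 μM glycine. Percent block of the steady-state current measured at each compound concentration. Means ± SD from at least four experiments.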

SMILES | inhibition [%]
OC(COc1ccccc1)c1ccc(-c2ccccc2)cc1 (configuration not stated) | 37
CCNc1cccc(NCC(O)c2ccc(-c3ccccc3)cc2)c1 (configuration not stated) | 10
Oc1ccc(OCC(O)c2ccc(-c3ccccc3)cc2)cc1 (configuration not stated) | 36

Same assay, conditions: Hippocampal CA1 neurone, filed as negative allosteric modulator

SMILES | inhibition [%]
OC(CNc1ccccc1)c1ccc(-c2ccccc2)cc1 (configuration not stated) | 42

What follows are compounds tested against Glutamate NMDA receptor (assay: Negative allosteric modulator activity at NMDA receptor in Wistar rat hippocampal CA1 neuronal membrane assessed as inhibition of NMDA and glycine induced current response by whole-cell patch clamp technique). Conditions: hippocampal ca1 neurone.
Type: cell membranes
Outline: (§2)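 Acutely vibrodissociated CA1 pyramidal neurons from 13–18-day male Wistar rats, whole-cell recorded at –80 mV at room temperature. 100 μM NMDA + 10 μM glycine activated the receptors. Steady-state current block was measured across concentrations and fitted with the Hill equation for the concentration-inhibition relationship. At least four experiments, mean ± SD.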

SMILES | IC50 [µM]
OC(COc1ccccc1)c1ccc(-c2ccccc2)cc1 (configuration not stated) | > 30
CS(=O)(=O)Nc1cccc(NCC(O)c2ccc(-c3ccc(Br)cc3)cc2)c1 (configuration not stated) | 0.05
Oc1cccc(OCC(O)c2ccc(-c3ccccc3)cc2)c1 (configuration not stated) | 5
CS(=O)(=O)Nc1cccc(NCC(O)c2ccc(-c3ccccc3)cc2)c1 (configuration not stated) | 0.1
Oc1cccc(NCC(O)c2ccc(-c3ccccc3)cc2)c1 (configuration not stated) | 0.45
NC(COc1cccc(O)c1)c1ccc(-c2ccccc2)cc1 (configuration not stated) | 5
OC(CNc1ccccc1)c1ccc(-c2ccccc2)cc1 (configuration not stated) | > 30
CCNc1cccc(NCC(O)c2ccc(-c3ccccc3)cc2)c1 (configuration not stated) | > 30
Oc1ccc(OCC(O)c2ccc(-c3ccccc3)cc2)cc1 (configuration not stated) | > 30

These compounds were tested on Mus musculus (assay: Antidepressant activity in ICR (CD-1) mouse assessed as decrease in immobility time at 160 mg/kg, po and measured after 1 hr by forced swim test). Conditions: not given.
Type: functional, organism-based
Outline: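 Adult male ICR (CD-1) mice, 20–25 g, n=10 per group, dosed orally 1 h before a one-day forced swim test. Solutions were prepared on the day. Each mouse swam 5 min in a cylinder with at least 20 cm of water at 24–26°C, with fresh water per animal, and was videotaped. Total immobility (passive floating) was compared with an […] saline/5% DMSO group by Mann-Whitney U-test.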

SMILES | Activity
CNCCC(Oc1ccc(C(F)(F)F)cc1)c1ccccc1 (configuration not stated) | Active

What follows are compounds tested against Glutamate NMDA receptor (assay: Displacement of 3[H]ifenprodil from NMDA receptor in Wistar rat brain membrane incubated for 2 hrs by scintillation counting method). Conditions: not given.
Type: cell membranes
Outline: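 Rat hippocampal membranes prepared in HEPES/Tris pH 7.6 buffers with repeated EDTA washes, stored in liquid nitrogen. Incubated with [3H]-ifenprodil (40 nM working-solution aliquot) for 2 h at room temperature. Nonspecific binding measured with 10 μM unlabeled ifenprodil. Test compounds over 10^-8 to 10^-3 M. Filtration on polyethyleneimine-soaked GF/B filters, then scintillation counting. Each concentration run in triplicate and averaged.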

SMILES | IC50 [µM]
OC(COc1ccccc1)c1ccc(-c2ccccc2)cc1 (configuration not stated) | > 100
CS(=O)(=O)Nc1cccc(NCC(O)c2ccc(-c3ccc(Br)cc3)cc2)c1 (configuration not stated) | 1
Oc1cccc(OCC(O)c2ccc(-c3ccccc3)cc2)c1 (configuration not stated) | 30
CS(=O)(=O)Nc1cccc(NCC(O)c2ccc(-c3ccccc3)cc2)c1 (configuration not stated) | 5.4
Oc1cccc(NCC(O)c2ccc(-c3ccccc3)cc2)c1 (configuration not stated) | 4.2
NC(COc1cccc(O)c1)c1ccc(-c2ccccc2)cc1 (configuration not stated) | 41
OC(CNc1ccccc1)c1ccc(-c2ccccc2)cc1 (configuration not stated) | > 100
CCNc1cccc(NCC(O)c2ccc(-c3ccccc3)cc2)c1 (configuration not stated) | > 100
Oc1ccc(OCC(O)c2ccc(-c3ccccc3)cc2)cc1 (configuration not stated) | > 100

The compounds below were run against T1, Glutamate NMDA receptor (Rattus norvegicus) (assay: Negative allosteric modulator activity at NMDA receptor in Wistar rat hippocampal CA1 neuronal membrane assessed as inhibition of NMDA and glycine induced current response at 3 uM by whole-cell patch clamp technique). Conditions: Hippocampal CA1 neurone, filed as negative allosteric modulator.
Type: cell membranes
Outline: as §1

SMILES | inhibition [%]
CS(=O)(=O)Nc1cccc(NCC(O)c2ccc(-c3ccccc3)cc2)c1 (configuration not stated) | 76

What follows are compounds tested against T1, Glutamate NMDA receptor (Rattus norvegicus) (assay: Negative allosteric modulator activity at NMDA receptor in Wistar rat hippocampal CA1 neuronal membrane assessed as inhibition of NMDA and glycine induced current response by measuring maximum efficacy by whole-cell patch clamp technique). Conditions: Hippocampal CA1 neurone, filed as negative allosteric modulator.
Type: cell membranes
Outline: as §2

SMILES | Emax [%]
CS(=O)(=O)Nc1cccc(NCC(O)c2ccc(-c3ccc(Br)cc3)cc2)c1 (configuration not stated) | 78
Oc1cccc(OCC(O)c2ccc(-c3ccccc3)cc2)c1 (configuration not stated) | 62
CS(=O)(=O)Nc1cccc(NCC(O)c2ccc(-c3ccccc3)cc2)c1 (configuration not stated) | 83
C[C@H]([C@@H](O)c1ccc(O)cc1)N1CCC(Cc2ccccc2)CC1 | 62
Oc1cccc(NCC(O)c2ccc(-c3ccccc3)cc2)c1 (configuration not stated) | 72
NC(COc1cccc(O)c1)c1ccc(-c2ccccc2)cc1 (configuration not stated) | 65

What follows are compounds tested against T1, Glutamate NMDA receptor (Rattus norvegicus) (assay: Negative allosteric modulator activity at NMDA receptor in Wistar rat hippocampal CA1 neuronal membrane assessed as inhibition of NMDA and glycine induced current response at 0.3 uM by whole-cell patch clamp technique). Conditions: Hippocampal CA1 neurone, filed as negative allosteric modulator.
Type: cell membranes
Outline: as §1

SMILES | inhibition [%]
CS(=O)(=O)Nc1cccc(NCC(O)c2ccc(-c3ccccc3)cc2)c1 (configuration not stated) | 61

Each compound was assayed against T1, Glutamate NMDA receptor (Rattus norvegicus) (assay: Negative allosteric modulator activity at NMDA receptor in Wistar rat hippocampal CA1 neuronal membrane assessed as inhibition of NMDA and glycine induced current response at 0.03 uM by whole-cell patch clamp technique). Conditions: Hippocampal CA1 neurone.
Type: cell membranes
Outline: as §1

SMILES | inhibition [%]
CS(=O)(=O)Nc1cccc(NCC(O)c2ccc(-c3ccccc3)cc2)c1 (configuration not stated) | 25
